Results collected from several papers.
Compare with care: the assays were run in different laboratories.
Read-out: microbial growth

Cc1ccc2nc(-c3ccc([N+](=O)[O-])cc3)n(Cc3ccc(Cl)cc3)c2c1 — MIC (Aspergillus niger; ATCC16404): 64 µg/mL
CC[C@@H]([C@H](C)O)n1ncn(-c2ccc(N3CCN(c4ccc(OC[C@@H]5CO[C@@](Cn6cncn6)(c6ccc(F)cc6F)C5)cc4)CC3)cc2)c1=O — MIC (Aspergillus brasiliensis; ATCC16404; 72 h): < 0.3 µM
CCCCCCCCCN1CCNCC1 — MIC (Lodderomyces parapsilosis; broth dilution; ATCC22019; 48 h): > 31.3 µg/mL
O=c1[nH]c(NCc2ccc(Cl)c(Cl)c2)nc2ncn(CCCCCN3CCOCC3)c12 — MIC (Bacteroides fragilis; agar dilution; 48 h): > 32 µg/mL
CCOc1ccc(-c2nc3ccccc3n2Cc2ccccc2)cc1 — MIC (Aspergillus niger; ATCC16404): 256 µg/mL
OC(CN1CCOCC1)(Cn1cncn1)c1ccc(F)cc1F (stereo not shown) — MIC (Lodderomyces parapsilosis; broth dilution; ATCC22019; 48 h): 31.3 µg/mL
Cc1ccc(C)n1-c1ccc(-c2nnco2)cc1 — MIC (Aspergillus niger; broth dilution; ATCC6275): 125 µg/mL
CC1=NN(CNc2ccc(O)cc2)C(=O)C1=NNn1c(-c2ccccc2)nc2ccccc2c1=O — MIC (Aspergillus niger; broth dilution): 107 µM
CCCCCCCCCCN1CCN(CC(O)(Cn2cncn2)c2ccc(F)cc2F)CC1 (stereo not shown) — MIC (Lodderomyces parapsilosis; broth dilution; ATCC22019; 48 h): 0.015 µg/mL
Cc1ccc(C)n1-c1ccc(-c2nnc(-c3cccc([N+](=O)[O-])c3)[nH]2)cc1 — MIC (Aspergillus niger; broth dilution; ATCC6275): 31.2 µg/mL
C[C@@H]1[C@H](O)[C@@H](C)/C=C/C=C/C=C/C=C/C=C/C=C/C=C/[C@H](O[C@@H]2O[C@H](C)[C@@H](O)[C@H](N)[C@@H]2O)C[C@@H]2O[C@](O)(C[C@@H](O)C[C@@H](O)[C@H](O)CC[C@@H](O)C[C@@H](O)CC(=O)O[C@H]1C)C[C@H](O)[C@H]2C(=O)O — MIC (Lodderomyces parapsilosis; broth dilution): 0.5 to 1 µg/mL
Cc1ccc2nc(-c3ccc([N+](=O)[O-])cc3)[nH]c2c1 — MIC (Aspergillus niger; ATCC16404): 512 µg/mL
CC[C@H](C)C[C@H](C)CCCCCCCCC(=O)N[C@H]1C[C@@H](O)[C@@H](NCCN)NC(=O)[C@@H]2[C@@H](O)CCN2C(=O)[C@H]([C@H](O)CCN)NC(=O)[C@H]([C@H](O)[C@@H](O)c2ccc(O)cc2)NC(=O)[C@@H]2C[C@@H](O)CN2C(=O)[C@H]([C@@H](C)O)NC1=O — MIC (Lodderomyces parapsilosis; broth dilution; ATCC22019; 48 h): 1.95 µg/mL
Cc1ccc2nc(-c3ccc([N+](=O)[O-])cc3)n(Cc3ccccc3Cl)c2c1 — MIC (Aspergillus niger; ATCC16404): 128 µg/mL
CCCCCCCCCCCCN1CCNCC1 — MIC (Lodderomyces parapsilosis; broth dilution; ATCC22019; 48 h): 1.95 µg/mL
C=CCn1c(-c2ccc(OC)c(OC)c2)nc2ccccc21 — MIC (Aspergillus niger; ATCC16404): 512 µg/mL
Cc1ccc(C)n1-c1ccc(C(=O)NNC=O)cc1 — MIC (Aspergillus niger; broth dilution; ATCC6275): 250 µg/mL
O=c1[nH]c(NCc2ccc(Cl)c(Cl)c2)nc2ncn(CCN3CCOCC3)c12 — MIC (Bacteroides fragilis; agar dilution; 48 h): > 32 µg/mL
CCCCCCCCCCCCCCN1CCN(CC(O)(Cn2cncn2)c2ccc(F)cc2F)CC1 (stereo not shown) — MIC (Lodderomyces parapsilosis; broth dilution; ATCC22019; 48 h): > 31.3 µg/mL
